Jurkat NFkB inh – lowers PMA/ionomycin-induced NF-kB signal in Jurkat cells; PMA/ionomycin-induced NF-kB luciferase reporter, luminescence; inhibition, % at 4 µM; 0.53% of 330,000 active; AID 435003; in the data active = inhibition above about 50%
697 NFkB inh – inhibitors of the PMA/ionomycin-induced NF-kB reporter in 697 B cells. AID 435022. 697 B-cell NF-kB luciferase reporter, 16 h. inhibition, % at 4 µM. 0.33% of 330,000 active; in the data active = inhibition above about 35%
NR2E3 ag-1 – human photoreceptor-specific nuclear receptor agonism; inhibition of corepressor binding, % at 3.98 µM; CHO-S Gal4-NCOR/VP16-NR2E3 two-hybrid, luciferase; 0.35% of 360,000 active; AID 602229; Q9Y5X4;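 active = inhibition above the mean of all tested compounds plus 3 SD, cut at about 70% in these data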;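 note: 0% = DMSO with NR2E3 transfected cells and 100% = cells lacking NR2E3 construct; higher means lower luciferase signal from less NR2E3 corepressor binding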
Target sequence (Q9Y5X4 whole entry, looked up, the tested form may be a part): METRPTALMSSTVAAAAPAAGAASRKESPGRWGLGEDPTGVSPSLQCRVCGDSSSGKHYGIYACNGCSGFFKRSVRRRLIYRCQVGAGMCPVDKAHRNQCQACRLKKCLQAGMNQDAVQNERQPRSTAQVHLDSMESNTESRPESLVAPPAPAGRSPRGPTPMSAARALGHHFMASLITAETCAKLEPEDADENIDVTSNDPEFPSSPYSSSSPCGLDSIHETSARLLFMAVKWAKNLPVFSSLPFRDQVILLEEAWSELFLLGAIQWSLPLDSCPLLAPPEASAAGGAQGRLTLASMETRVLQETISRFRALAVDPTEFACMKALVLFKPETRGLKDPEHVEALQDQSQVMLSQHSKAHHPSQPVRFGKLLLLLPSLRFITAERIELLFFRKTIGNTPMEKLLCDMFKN
NR2E3 ag-2 – activates human photoreceptor nuclear receptor NR2E3; GST-NR2E3/biotin-RetCOR TR-FRET, 1536-well; inhibition of corepressor binding, % at 4.78 µM; 0.12% of 320,000 active; AID 2300;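 active = percent inhibition above the cutoff of mean plus 3 SD of all tested compounds, set per screening campaign, cut at about 20% in these data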;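 note: 0% = DMSO wells and 100% = biotin wells as full block of FRET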
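Test system: GST-NR2E3 and biotin-RetCOR proteins | Quantity: 1.35 nM GST-tagged NR2E3 final | Medium: Tris pH 7.5 | Also added: 7 nM biotin-RetCOR | Dosing: Compound at 4.8 µM, single dose | Timing: 5 h at 4 °C | Detection: Time-resolved FRET | Read-out basis: Percent inhibition | Benchmarks: Biotin wells as high control, 0.6% DMSO wells as low control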
aDG glyco up – alpha-DG glycosylation activation | Pro5-aDG cells, alpha-DG glycosylation AlphaScreen (IIH6); 0% Pro5, 100% B10-LARGE cell signal | activation, % at 10 µM | 0.22% of 360,000 active;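 active = activation of at least 8% versus controls, or a plate z-score of at least 8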;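 note: Pro5 are CHO cells carrying HIG-tagged alpha-DG that lacks glycosylation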
MPTP inh – inhibitors of mitochondrial permeability transition pore | 1.4% of 360,000 active | isolated mouse mitochondria, Ca2+ swelling absorbance, 30 min | inhibition, % at 10 µM;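 active = inhibition of 50% or more, scaled per plate between neutral and stimulator controls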;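 note: 0% = DMSO wells given calcium and 100% = 1 mM EGTA wells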
Jurkat NFkB conf – inhibitors of the PMA/ionomycin-induced NF-kB reporter in Jurkat cells, retest | shares compounds with Jurkat NFkB inh | Jurkat NF-kB luciferase, 16 h | inhibition, % at 4 µM | 27% of 2,700 active | AID 435020;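 active = inhibition reaching about 45% at 4 µM in either replicate, limit read from the data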;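 note: plate controls were PMA/ionomycin stimulated DMSO wells for no effect and unstimulated DMSO wells for full effect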
697 NFkB conf – lowers PMA/ionomycin-induced NF-kB signal in 697 B cells; 35% of 2,000 active; 697 B-cell NF-kB luciferase, 16 h; AID 449746; inhibition, % at 4 µM; shares compounds with 697 NFkB inh; in the data active = inhibition mostly above about 28%, no sharp cut-off; inactive = mostly below about 22%
NR2E3 ag confirm – NR2E3 agonism confirmed in two-hybrid assay | shares compounds with NR2E3 ag-1 | CHO-S mammalian two-hybrid NR2E3-NCOR, luciferase luminescence | inhibition, % at 3.98 µM | 51% of 2,300 active;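 active = average inhibition above a cutoff equal to the mean inhibition of all tested compounds plus one SD, cut at about 70% in these data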;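 note: 0% = DMSO in NR2E3 cells and 100% = DMSO in cells lacking NR2E3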
VP16 counter – GAL4-VP16 reporter inhibition in NR2E3 agonist counterscreen | shares compounds with NR2E3 ag-1 | CHO-S GAL4-VP16 luciferase reporter, luminescence | inhibition, % at 3.98 µM | 29% of 2,300 active | AID 624379;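 active = mean inhibition above a cutoff equal to the average over all tested compounds plus one standard deviation, cut at about 70% in these data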;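 note: luciferase from a UAS reporter driven by GAL4-VP16 transactivation; 0% = DMSO with VP16-transfected cells and 100% = DMSO with cells lacking VP16; higher means less reporter light so more repression of VP16 activity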
Rh123 counter – mitochondrial membrane potential, counter-screen; 78% of 5,000 active; inhibition, % at 10 µM; shares compounds with MPTP inh; isolated mitochondria, Rhodamine 123 fluorescence; in the data active = inhibition above about 22%;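 note: 0% = DMSO vehicle and 100% = positive control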
Numbers without * were called inactive; i = inactive; . = no result shown; + = active, no number. In the library only some 2.4% were active in any assay of this set; here they are far more common.

SMILES | Jurkat NFkB inh | 697 NFkB inh | NR2E3 ag-1 | NR2E3 ag-2 | aDG glyco up | MPTP inh | Jurkat NFkB conf | 697 NFkB conf | NR2E3 ag confirm | VP16 counter | others
C=C(CO)CC1CC(O)[C@]2(C)OC3CC4OC5C[C@]6(C)O[C@]7(C)CCC8OC9C[C@]%10(C)OC%11C(C)=CC(=O)OC%11CC%10OC9C[C@@H](C)C8OC7CC6O[C@]5(C)C/C=C\C4OC3CC2O1 (stereo partly drawn) | 23 | 19 | -13 | -1 | 0 | -2 | . | . | . | .
C=C(C=O)CC1CC(O)[C@]2(C)OC3CC4OC5C[C@]6(C)O[C@]7(C)CCC8OC9C[C@]%10(C)OC%11C(C)=CC(=O)OC%11CC%10OC9C[C@@H](C)C8OC7CC6O[C@]5(C)CC5OC5C4OC3CC2O1 (stereo partly drawn) | 96* | -390 | 4 | 2 | 0 | -1 | 96* | 38* | . | .
CCN1/C(=C\C=C\C2=[N+](CC)c3ccccc3C2(C)C)C(C)(C)c2ccccc21 | 100* | -37 | 104* | 7 | 1 | + | 80* | . | . | . | Rh123 counter=84*
COc1cc2nc(CN3CC=C(c4ccccc4)CC3)[nH]c(=O)c2cc1OC | 59* | 26 | 90* | 0 | 0 | 2 | 52* | . | 99* | 42
C=C1C(=O)O[C@@H]2C[C@@H](C)[C@@H]3C=CC(=O)[C@@]3(C)[C@@H](O)[C@H]12 | 99* | 102* | 100* | 8 | 0 | -2 | 95* | 105* | 99* | 54
COC(=O)C1=C(c2ccccc2OCc2ccccc2)C[C@@H]2CC[C@H]1N2C(=O)NCCCOC(C)C | -1 | 10 | -3 | 2 | 0 | -2 | . | . | . | .
CC(=O)OC1CC[C@]2(C#N)[C@H]3CC[C@]4(C)[C@H](C5C=CC(=O)O5)CCC4(O)C3CCC2(O)C1 (stereo partly drawn) | 10 | i | -10 | 0 | 0 | -1 | . | -246 | . | .
O=C(NC1CCCCC1)N1C[C@H]2C[C@@H](C1)c1cccc(=O)n1C2 | -9 | 19 | 6 | -3 | 0 | 0 | . | . | . | .
COC(=O)C(C)Oc1cc(C)cc2oc(=O)c3c(c12)CCC3 (stereo not drawn) | 14 | 36* | -8 | 1 | -1 | -4 | . | 55* | . | .
C[C@H]1CCC/C=C/[C@@H]2C[C@H](O)C[C@H]2[C@H](O)/C=C/C(=O)O1 | 98* | 66* | 95* | 5 | 0 | 1 | -15 | 81* | 99* | 65
CC1CN1P1(=O)OCC(C)([N+](=O)[O-])CO1 (stereo not drawn) | . | . | 11 | . | 0 | 1 | . | . | . | .
Nc1ccccc1C(=O)OCCc1ccccc1 | -178 | -263 | -166 | 7 | 0 | 0 | -104 | -250 | . | .
CC1N=C(c2ccccc2Cl)c2cc(Br)ccc2NC1=O (stereo not drawn) | -34 | 6 | -21 | -1 | 0 | 2 | . | . | . | .
CC(C)(C)C(=O)NC1CCSC1=O (stereo not drawn) | 3 | 3 | . | 4 | . | . | . | . | . | .
CC[n+]1c(/C=C/N(C)c2ccccc2)sc2ccc(Cl)cc21 | 24 | -16 | -24 | 5 | 0 | 7 | . | . | . | .
CCOc1cccc(CNCCc2c(C)[nH]c3ccc(OC(F)(F)F)cc23)c1O | 66* | -25 | 98* | 2 | 0 | 80* | 25 | . | 90* | 71 | Rh123 counter=79*
